Assay results from ChEMBL document CHEMBL6078712, “Triterpenoid phthalimides as selective anti-cancer agents targeting mitochondrial apoptosis” (Eur J Med Chem, 2025).

Experiments:
[1] = test system: CCRF-CEM; assay: Cytotoxicity against human CCRF-CEM cells assessed as inhibition of cell growth incubated for 72 hrs by MTS assay; format: functional, cell-based
Summary of the method: (§1)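 MTS assay on eight human cancer lines and two non-tumour fibroblast lines. IC50 is the concentration that inhibits cell growth by 50 %. SD typically up to 15 % of the mean.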

[2] = test system: CEM-DNR; assay: Cytotoxicity against human CEM-DNR cells assessed as inhibition of cell growth incubated for 72 hrs by MTS assay; format: functional, cell-based; summary of the method: as §1
[3] = test system: HCT-116; assay: Cytotoxicity against human HCT-116 cells assessed as inhibition of cell growth incubated for 72 hrs by MTS assay; format: functional, cell-based; conditions: HCT-116, 72 h; summary of the method: as §1
[4] = test system: HCT 116 TP53(-/-); assay: Cytotoxicity against human HCT116-p53-null cells assessed as inhibition of cell growth incubated for 72 hrs by MTS assay; format: functional, cell-based; summary of the method: as §1
[5] = test system: K562; assay: Cytotoxicity against human K562 cells assessed as inhibition of cell growth incubated for 72 hrs by MTS assay; format: functional, cell-based; conditions: K562, 72 h; summary of the method: as §1
[6] = Cytotoxicity against human K562-Tax cells assessed as inhibition of cell growth incubated for 72 hrs by MTS assay; format: functional, cell-based; summary of the method: as §1
[7] = test system: A549; assay: Cytotoxicity against human A549 cells assessed as inhibition of cell growth incubated for 72 hrs by MTS assay; format: functional, cell-based; conditions: A549, 72 h; summary of the method: as §1
[8] = test system: U2OS; assay: Cytotoxicity against human U2OS cells assessed as inhibition of cell growth incubated for 72 hrs by MTS assay; format: functional, cell-based; summary of the method: as §1
[9] = Cytotoxicity against human BJ cells assessed as inhibition of cell growth incubated for 72 hrs by MTS assay; format: toxicity, cell-based; summary of the method: as §1
[10] = Cytotoxicity against human MRC5 cells assessed as inhibition of cell growth incubated for 72 hrs by MTS assay; format: toxicity, cell-based; summary of the method: as §1

SMILES | IC50 [1] | IC50 [2] | IC50 [3] | IC50 [4] | IC50 [5] | IC50 [6] | IC50 [7] | IC50 [8] | IC50 at 72 h [9] | IC50 at 72 h [10]
CC(=O)O[C@H]1CC[C@]2(C)[C@H]3CC[C@@H]4[C@H]5[C@H](c6cc7c(c(-c8ccccc8)c6)C(=O)NC7=O)CC[C@]5(CO)CC[C@@]4(C)[C@]3(C)CC[C@H]2C1(C)C | > 50 µM | > 50 µM | > 50 µM | > 50 µM | > 50 µM | > 50 µM | > 50 µM | > 50 µM | > 50 µM | > 50 µM
CC1(C)[C@@H](O)CC[C@]2(C)[C@H]3CC[C@@H]4[C@H]5[C@H](c6ccc(C#N)c(C#N)c6)CC[C@]5(C(=O)O)CC[C@@]4(C)[C@]3(C)CC[C@@H]12 | 5.9 µM | 5.23 µM | 23.7 µM | 31.8 µM | 30 µM | 5.08 µM | 19.9 µM | 20 µM | 35.5 µM | 25.3 µM
CC1(C)[C@@H](O)CC[C@]2(C)[C@H]3CC[C@@H]4[C@H]5[C@H](c6cc7c(c(-c8ccccc8)c6)C(=O)N(c6ccc(C#N)cc6)C7=O)CC[C@]5(C(=O)O)CC[C@@]4(C)[C@]3(C)CC[C@@H]12 | 14.2 µM | > 50 µM | > 50 µM | > 50 µM | > 50 µM | > 50 µM | > 50 µM | > 50 µM | > 50 µM | > 50 µM
CC(=O)Nc1ccc(N2C(=O)c3cc([C@@H]4CC[C@]5(C(=O)O)CC[C@]6(C)[C@H](CC[C@@H]7[C@@]8(C)CC[C@H](OC(C)=O)C(C)(C)[C@@H]8CC[C@]76C)[C@@H]45)cc(-c4ccccc4)c3C2=O)cc1 | 8.08 µM | > 50 µM | 16.8 µM | 28.4 µM | 27.9 µM | > 50 µM | 34.6 µM | 18.8 µM | > 50 µM | 33.7 µM
COc1ccc(N2C(=O)c3ccc([C@@H]4CC[C@]5(CO)CC[C@]6(C)[C@H](CC[C@@H]7[C@@]8(C)CC[C@H](OC(C)=O)C(C)(C)[C@@H]8CC[C@]76C)[C@@H]45)cc3C2=O)cc1 | > 50 µM | > 50 µM | > 50 µM | > 50 µM | > 50 µM | > 50 µM | > 50 µM | > 50 µM | > 50 µM | > 50 µM
CC1(C)[C@@H](O)CC[C@]2(C)[C@H]3CC[C@@H]4[C@H]5[C@H](c6cc(C#N)c(C#N)c(-c7ccccc7)c6)CC[C@]5(C(=O)O)CC[C@@]4(C)[C@]3(C)CC[C@@H]12 | 5.99 µM | 13.7 µM | 26 µM | 31.6 µM | 27.8 µM | 7 µM | 20.7 µM | 19.2 µM | 36.2 µM | 25.7 µM
COc1ccc(N2C(=O)c3ccc([C@@H]4CC[C@]5(C(=O)O)CC[C@]6(C)[C@H](CC[C@@H]7[C@@]8(C)CC[C@H](O)C(C)(C)[C@@H]8CC[C@]76C)[C@@H]45)cc3C2=O)cc1 | 11.1 µM | 9.85 µM | > 50 µM | > 50 µM | > 50 µM | 5.35 µM | 28.1 µM | 27.5 µM | > 50 µM | > 50 µM
COC(=O)c1ccc([C@@H]2CC[C@]3(C(=O)O)CC[C@]4(C)[C@H](CC[C@@H]5[C@@]6(C)CC[C@H](O)C(C)(C)[C@@H]6CC[C@]54C)[C@@H]23)cc1C(=O)OC | 14.1 µM | 11.5 µM | 16.6 µM | 16.2 µM | 13.8 µM | 11.5 µM | 11.1 µM | 19.6 µM | 31.1 µM | 25.3 µM
CC1(C)[C@@H](O)CC[C@]2(C)[C@H]3CC[C@@H]4[C@H]5[C@H](c6ccc(C(=O)O)c(C(=O)O)c6)CC[C@]5(C(=O)O)CC[C@@]4(C)[C@]3(C)CC[C@@H]12 | > 50 µM | > 50 µM | > 50 µM | > 50 µM | > 50 µM | > 50 µM | > 50 µM | > 50 µM | > 50 µM | > 50 µM
Cc1cc([C@@H]2CC[C@]3(C(=O)O)CC[C@]4(C)[C@H](CC[C@@H]5[C@@]6(C)CC[C@H](O)C(C)(C)[C@@H]6CC[C@]54C)[C@@H]23)cc2c1C(=O)NC2=O | 7.97 µM | 8.76 µM | 25.9 µM | 27.2 µM | > 50 µM | 7.2 µM | > 50 µM | 24.8 µM | > 50 µM | 34.3 µM
CC1(C)[C@@H](O)CC[C@]2(C)[C@H]3CC[C@@H]4[C@H]5[C@H](c6ccc7c(c6)C(=O)N(c6ccc(C#N)cc6)C7=O)CC[C@]5(C(=O)O)CC[C@@]4(C)[C@]3(C)CC[C@@H]12 | 19.8 µM | 27.3 µM | > 50 µM | > 50 µM | > 50 µM | 12.7 µM | > 50 µM | > 50 µM | > 50 µM | > 50 µM
CC(=O)Nc1ccc(N2C(=O)c3ccc([C@@H]4CC[C@]5(C(=O)O)CC[C@]6(C)[C@H](CC[C@@H]7[C@@]8(C)CC[C@H](OC(C)=O)C(C)(C)[C@@H]8CC[C@]76C)[C@@H]45)cc3C2=O)cc1 | 16.5 µM | 20.8 µM | 24.4 µM | 29.6 µM | 27.1 µM | 18.2 µM | 27.1 µM | 24.3 µM | 31.2 µM | 19.8 µM
COC(=O)c1cc([C@@H]2CC[C@]3(C(=O)O)CC[C@]4(C)[C@H](CC[C@@H]5[C@@]6(C)CC[C@H](O)C(C)(C)[C@@H]6CC[C@]54C)[C@@H]23)cc(-c2ccccc2)c1C(=O)OC | 6.3 µM | 4.85 µM | 5.46 µM | 6.17 µM | 6.12 µM | 4.36 µM | 4.44 µM | 9.94 µM | 36.3 µM | 30.2 µM
COC(=O)c1cc([C@@H]2CC[C@]3(C(=O)O)CC[C@]4(C)[C@H](CC[C@@H]5[C@@]6(C)CC[C@H](O)C(C)(C)[C@@H]6CC[C@]54C)[C@@H]23)cc(C)c1C(=O)OC | 14 µM | 6.78 µM | 16.3 µM | 16.1 µM | 12.1 µM | 7.21 µM | 10.4 µM | 19 µM | 33 µM | 32.4 µM
CC1(C)[C@@H](O)CC[C@]2(C)[C@H]3CC[C@@H]4[C@H]5[C@H](c6cc7c(c(-c8ccccc8)c6)C(=O)NC7=O)CC[C@]5(C(=O)O)CC[C@@]4(C)[C@]3(C)CC[C@@H]12 | 7.18 µM | 9.65 µM | 7.22 µM | 7.43 µM | 7.58 µM | 10.4 µM | 6.39 µM | 9.82 µM | 34.5 µM | 32.4 µM
